Source: ChEMBL document CHEMBL5346963, “Innovative Strategy toward Mutant CFTR Rescue in Cystic Fibrosis: Design and Synthesis of Thiadiazole Inhibitors of the E3 Ligase RNF5” (J Med Chem, 2023)
One block for each compound: values may come before it. Active and inactive are the calls of the source. Unless noted, the calls are words filed in the database; no cut-off is given here.

What was measured:
[1] = Aggregation property of the compound in PBS buffer at pH 7.5 by 1D 1H-NMR analysis; format: physicochemical
Outline: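 Solubility by 1H 1D NMR and aggregation by WaterLOGSY at 298 K in PBS pH 7.5 with 1 μM ZnCl2, 1 mM DTT, 10% D2O, 1% DMSO-d6. Theoretical concentrations 20, 50 and 100 μM, with 200 μM 4-trifluoromethyl benzoic acid as internal reference. WaterLOGSY: mixing time 1.7 s, relaxation delay 2 s, 256 scans.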

[2] = test system: CFBE41o-; assay: Antiproliferative activity against human CFBE41o- cells harbouring CFTR F508del mutant/HS-YFP at 5 uM incubated for 48 hrs; format: toxicity, cell-based
Outline: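 Cells plated at 5000/well and treated after 6 h with compound (5 μM) or DMSO. Cell-covered area was followed by the YFP signal over 48 h on a high-content imager. Means ± SEM, n = 6. Three independent experiments; ANOVA with Dunnett test.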

[3] = test system: CFBE41o-; assay: Induction of apoptosis in human CFBE41o- cells assessed as increase in apoptosis at 100 uM incubated for 24 hrs by Hoechst 33342 and propidium iodide staining based analysis; format: toxicity, cell-based
Outline: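 Cells were plated at 10,000/well and treated after 6 h with compound (5, 20, 100 μM), VX-809 (1 μM), MG132 (50 μM) or DMSO for 24 h. Hoechst 33342 counted total nuclei and propidium iodide counted apoptotic nuclei, by high-content imaging. Means ± SEM; ANOVA with Dunnett test.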

[4] = test system: CFBE41o-; assay: Induction of autophagy in human CFBE41o- cells harbouring CFTR F508del mutant assessed as increase in number of autophagic vacuoles at 20 nM incubated for 3 hrs by confocal microscopy based analysis; format: functional, cell-based
Outline: (§1)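 CFBE41o– F508del/HS-YFP cells (50,000/well) were treated 24 h with compound (5 μM), VX-809 (1 μM) or DMSO. SAR405 (2 μM) and torin1 (20 nM) were added near the end of incubation. Cells were then loaded with 50 μM MDC in PBS for 10 min at 37 °C, washed, and imaged. MDC spot number was normalized to control. n = 3; ANOVA with Dunnett test.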

[5] = molecular target: Cystic fibrosis transmembrane conductance regulator (Homo sapiens, UniProt P13569, F508DEL); assay: Corrector activity at CFTR F508del mutant in human CFBE41o- cells coexpressing HS-YFP incubated for 25 mins by microplate reader based analysis; format: cell-based
Outline: (§2)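 CFBE41o– cells stably expressing F508del-CFTR and HS-YFP were treated 24 h after seeding; DMSO and VX-809 (1 μM) served as controls. Cells were stimulated 25 min with forskolin (20 μM) plus VX-770 (1 μM). YFP was read for 2 s before and 12 s after iodide injection. Initial slope came from an exponential fit of the final 11 s. Three independent experiments.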

[6] = test system: Cystic fibrosis transmembrane conductance regulator (Homo sapiens), P13569 [F508del]; assay: Corrector activity at CFTR F508del mutant in human CFBE41o- cells transfected with NT siRNA assessed as increase in CFTR mutant activity at 5 uM incubated for 24 hrs in presence of VX-661/VX-445; format: cell-based
Outline: (§3)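 CFBE41o– F508del/HS-YFP cells were reverse-transfected with 50 nM (final) NT or RNF5 siRNA using lipofectamine 2000. Medium was changed next day, then compounds were given for 24 h at 37 °C. Readout was the YFP iodide-influx assay after forskolin (20 μM) plus VX-770 (1 μM) stimulation.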

[7] = test system: Cystic fibrosis transmembrane conductance regulator (Homo sapiens), P13569 [F508del]; assay: Corrector activity at CFTR F508del mutant in human CFBE41o- cells transfected with RNF5 siRNA assessed as increase in CFTR mutant activity at 5 uM incubated for 24 hrs; format: cell-based; outline: as §3
[8] = test system: Cystic fibrosis transmembrane conductance regulator (Homo sapiens), P13569 [F508del]; assay: Corrector activity at CFTR F508del mutant in human CFBE41o- cells assessed as appearance of CFTR mutant forms at 5 uM incubated for 24 hrs in presence of MG-132 by Western blot analysis; format: cell-based
Outline: (§4)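 Confluent CFBE41o– F508del cells were treated 24 h, with MG-132 (10 μM) or DMSO in the last 4 h. Lysate (600 μg protein) was immunoprecipitated with rabbit anti-CFTR (2 μg, 1 h RT) and protein A/G beads, then eluted reducing. Samples ran on 4–15% gradient SDS-PAGE and were western blotted. Bands were read by chemiluminescence, with densitometry of ubiquitylated CFTR.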

[9] = test system: Cystic fibrosis transmembrane conductance regulator (Homo sapiens), P13569 [F508del]; assay: Corrector activity at CFTR F508del mutant in human CFBE41o- cells assessed as increase in CFTR mutant activity at 5 uM in presence of VX-809 incubated for 24 hrs; format: cell-based; outline: as §2
[10] = test system: Cystic fibrosis transmembrane conductance regulator (Homo sapiens), P13569 [F508del]; assay: Corrector activity at CFTR F508del mutant in human CFBE41o- cells assessed as rescue of CFTR mutant at 5 uM incubated for 24 hrs in presence of VX661/VX-445 by Western blot analysis; format: cell-based
[11] = test system: Cystic fibrosis transmembrane conductance regulator (Homo sapiens), P13569 [F508del]; assay: Corrector activity at CFTR F508del mutant in human CFBE41o- cells assessed as increase in CFTR mutant activity at 5 uM in presence of VX-661/VX-445 incubated for 24 hrs; format: cell-based; outline: as §2
[12] = test system: Cystic fibrosis transmembrane conductance regulator (Homo sapiens), P13569 [F508del]; assay: Corrector activity at CFTR F508del mutant in human CFBE41o- cells transfected with NT siRNA assessed as increase in CFTR mutant activity at 5 uM incubated for 24 hrs; format: cell-based; outline: as §3
[13] = test system: Cystic fibrosis transmembrane conductance regulator (Homo sapiens), P13569 [F508del]; assay: Corrector activity at CFTR F508del mutant in human CFBE41o- cells assessed as increase in CFTR mutant activity at 5 uM in presence of VX-445 incubated for 24 hrs; format: cell-based; outline: as §2
[14] = test system: Cystic fibrosis transmembrane conductance regulator (Homo sapiens), P13569 [F508del]; assay: Corrector activity at CFTR F508del mutant in human CFBE41o- cells assessed as decrease in accumulation of ubiquitylated CFTR at 5 uM incubated for 24 hrs in presence of VX-661/VX-445 by Western blot analysis; format: cell-based; outline: as §4
[15] = test system: CFBE41o-; assay: Induction of autophagy in human CFBE41o- cells harbouring CFTR F508del mutant assessed as increase in number of autophagic vacuoles at 5 uM incubated for 24 hrs by confocal microscopy based analysis; format: functional, cell-based; outline: as §1
[16] = test system: Cystic fibrosis transmembrane conductance regulator (Homo sapiens), P13569 [F508del]; assay: Corrector activity at CFTR F508del mutant in human CFBE41o- cells transfected with RNF5 siRNA assessed as increase in CFTR mutant activity at 5 uM incubated for 24 hrs in presence of VX-661/VX-445; format: cell-based; outline: as §3

Chain of Cystic fibrosis transmembrane conductance regulator (Homo sapiens), P13569 [F508del] (P13569 as listed by the source): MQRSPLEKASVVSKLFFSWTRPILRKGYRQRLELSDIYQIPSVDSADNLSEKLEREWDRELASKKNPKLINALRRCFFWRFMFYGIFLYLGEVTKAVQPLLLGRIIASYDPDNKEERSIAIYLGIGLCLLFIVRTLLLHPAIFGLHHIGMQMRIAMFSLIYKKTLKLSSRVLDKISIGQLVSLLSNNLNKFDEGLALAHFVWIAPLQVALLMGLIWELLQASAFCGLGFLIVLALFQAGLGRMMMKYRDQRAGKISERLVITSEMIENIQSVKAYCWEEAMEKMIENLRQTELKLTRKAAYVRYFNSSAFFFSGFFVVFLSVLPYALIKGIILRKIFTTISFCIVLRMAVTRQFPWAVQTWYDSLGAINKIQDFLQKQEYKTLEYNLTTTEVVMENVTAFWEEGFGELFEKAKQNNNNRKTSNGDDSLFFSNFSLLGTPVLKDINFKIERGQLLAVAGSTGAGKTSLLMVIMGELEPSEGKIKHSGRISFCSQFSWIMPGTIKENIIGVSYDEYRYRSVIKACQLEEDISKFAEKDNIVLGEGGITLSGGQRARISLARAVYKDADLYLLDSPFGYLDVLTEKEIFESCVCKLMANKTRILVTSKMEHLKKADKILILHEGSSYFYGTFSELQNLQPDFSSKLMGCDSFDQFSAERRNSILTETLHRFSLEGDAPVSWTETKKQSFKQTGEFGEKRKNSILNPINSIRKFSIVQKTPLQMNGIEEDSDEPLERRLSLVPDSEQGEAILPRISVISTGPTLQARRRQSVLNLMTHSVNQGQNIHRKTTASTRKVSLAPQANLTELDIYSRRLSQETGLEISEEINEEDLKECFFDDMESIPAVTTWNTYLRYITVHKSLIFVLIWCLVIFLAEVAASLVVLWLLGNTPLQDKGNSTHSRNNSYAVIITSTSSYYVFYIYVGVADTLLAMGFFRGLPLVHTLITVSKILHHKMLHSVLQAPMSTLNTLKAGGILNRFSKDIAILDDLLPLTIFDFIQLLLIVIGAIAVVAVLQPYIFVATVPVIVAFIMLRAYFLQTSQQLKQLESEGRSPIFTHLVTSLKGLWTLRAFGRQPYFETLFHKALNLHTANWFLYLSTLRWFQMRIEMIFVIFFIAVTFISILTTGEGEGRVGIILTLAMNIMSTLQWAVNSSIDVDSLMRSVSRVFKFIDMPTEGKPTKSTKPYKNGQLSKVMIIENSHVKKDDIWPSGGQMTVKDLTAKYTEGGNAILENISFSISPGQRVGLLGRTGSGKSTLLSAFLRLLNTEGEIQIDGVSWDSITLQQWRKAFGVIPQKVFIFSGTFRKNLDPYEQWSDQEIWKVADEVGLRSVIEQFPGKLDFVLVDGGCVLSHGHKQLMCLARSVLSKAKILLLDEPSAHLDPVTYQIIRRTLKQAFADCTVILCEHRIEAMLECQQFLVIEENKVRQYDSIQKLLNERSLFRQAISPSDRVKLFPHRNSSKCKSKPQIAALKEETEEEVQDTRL
Chain of Cystic fibrosis transmembrane conductance regulator (P13569 as listed by the source): as above

Activity [1]: Not Active
SMILES: Cc1ns/c(=N\C(=N\c2ccncc2)c2ccccc2)n1Cc1ccccc1

SMILES: Cc1ns/c(=N\C(=N\c2ccccc2)c2ccccc2)n1Cc1cccc(F)c1
Activity [2]: Non-Toxic

SMILES: Cc1ns/c(=N\C(=N\c2ccccc2)c2ccccc2)n1Cc1ccccc1Cl
Activity [3]: Toxic
Activity [2]: Non-Toxic

SMILES: COc1ccccc1Cn1c(C)ns/c1=N\C(=N\c1ccccc1)c1ccccc1
Activity [3]: Toxic
Activity [2]: Non-Toxic

SMILES: Cc1ns/c(=N\C(=N\c2ccccc2)c2ccccc2)n1Cc1cccc(N(C)C)c1
Activity [2]: Non-Toxic

SMILES: CCC(=O)N1CCN(c2ccc(-n3c(=O)ccc4cnc5ccc(-c6cnc7ccccc7c6)cc5c43)cc2C(F)(F)F)CC1
Activity [4]: Active

SMILES: Cc1cccc(Cn2c(C)ns/c2=N\C(=N\c2ccccc2)c2ccccc2)c1
Activity [2]: Non-Toxic

SMILES: Cc1ns/c(=N\C(=N\c2ccccc2)c2ccccc2)n1Cc1ccc(Cl)cc1
Activity [2]: Non-Toxic

Activity [1]: Not Active
EC50 [5]: 1600 nM
SMILES: Cc1ns/c(=N\C(=N\c2ccccc2)c2ccccc2)n1Cc1cccc(O)c1
Activity [3]: Toxic
Activity [2]: Non-Toxic

SMILES: Cc1ccccc1Cn1c(C)ns/c1=N\C(=N\c1ccccc1)c1ccccc1
Activity [2]: Non-Toxic

SMILES: Cc1ns/c(=N\C(=N\c2ccccc2)c2ccccc2)n1Cc1cccc(Cl)c1
Activity [2]: Non-Toxic

Activity [1]: Not Active
SMILES: Cc1ns/c(=N\c2ccccn2)n1Cc1ccccc1

Activity [6]: Active
Activity [7]: inactive
Activity [8]: inactive
Activity [9]: Active
Activity [1]: Not Active
Activity [10]: Active
Activity [11]: Active
EC50 [5]: 1200 nM
Activity [12]: Active
Activity [13]: Active
Activity [14]: Active
Activity [16]: inactive
SMILES: COc1cccc(Cn2c(C)ns/c2=N\C(=N\c2ccccc2)c2ccccc2)c1
Activity [2]: Non-Toxic
Activity [15]: Active

Activity [1]: Not Active
SMILES: Cc1ns/c(=N\C(=N\c2ccccc2)c2ccncc2)n1Cc1ccccc1
Activity [2]: Non-Toxic
Activity [15]: inactive
